Legend:
[1] = (§1) Concentration required for inhibition of free fatty acid liberation in Canine myocardial lipase assay; type: tissue-based, Canis lupus familiaris, Myocardium
Rattus norvegicus [2] = species on record: Rattus norvegicus; assay: Concentration required for inhibition of adipocyte lipolysis in rat adipocyte assay was determined; type: functional
In short: (§2)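 Abdominal fat pads from male rats (200–250 g) were collagenase-digested for 1 h at 37 °C in Krebs-bicarbonate buffer gassed with 95:5 O2/CO2, then washed twice. Cells were stimulated with epinephrine (3 µM) plus methylisobutylxanthine (10 µM). Compound was added from DMSO or water stock and incubated 1 h at 37 °C. The run was stopped on ice, and glycerol in the aqueous phase was measured by glycerol dehydrogenase (NAD→NADH).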

Canis lupus familiaris [3] = species on record: Canis lupus familiaris; assay: Percent inhibition of free fatty acid liberation at 100 uM was determined in Canine myocardial lipase assay
In short: (§3)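 Lipases were extracted from washed canine heart membranes with buffer, heparin and a little Triton X-100. The reaction ran in an oil-water emulsion of triolein with [3H]triolein tracer, 50 mM Tris pH 6.8 and 0.5% BSA. Compound was at 100 µM (3.0% DMSO final), tested in duplicate. Released [3H]oleic acid was extracted into hexane, separated from triolein and scintillation counted.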

Canis lupus familiaris [4] = species on record: Canis lupus familiaris; assay: Percentage inhibition of free fatty acid liberation at 100 uM determined in canine myocardial lipase assay; type: functional; in short: as §3
Rattus norvegicus [5] = species on record: Rattus norvegicus; assay: Percent inhibition of adipocyte lipolysis in rat adipocyte assay was determined at 200 uM concentration.; type: functional
In short: (§4)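 Rat adipocytes were prepared by collagenase digestion of abdominal fat pads from male rats (200–250 g) in gassed Krebs-bicarbonate buffer. Lipolysis was driven by 3 µM epinephrine plus 10 µM methylisobutylxanthine. Compound was added from a 20 mM DMSO or water stock to a final 200 µM (1% DMSO), then incubated 1 h at 37 °C under 95:5 O2/CO2. Released glycerol was quantified with glycerol dehydrogenase.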

[6] = as §1; type: functional, tissue-based, Canis lupus familiaris, Myocardium
Rattus norvegicus [7] = species on record: Rattus norvegicus; assay: Percent inhibition of adipocyte lipolysis in rat adipocyte assay was determined at 3 uM; type: functional
In short: (§5)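 Abdominal fat pads from male rats (200–250 g) in Krebs-bicarbonate buffer gassed 95:5 O2/CO2, collagenase-digested 1 h at 37 °C, washed twice. Lipolysis stimulated with epinephrine (3 µM) plus methylisobutylxanthine (10 µM); compounds added from 20 mM DMSO or water stock (final DMSO 1%). Incubated 1 h at 37 °C under O2/CO2, stopped on ice. Medium glycerol measured by glycerol dehydrogenase (NAD to NADH).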

Rattus norvegicus [8] = species on record: Rattus norvegicus; assay: Concentration required for inhibition of adipocyte lipolysis in rat adipocyte assay was determined at 3 uM concentration.; type: functional; in short: as §5
Rattus norvegicus [9] = species on record: Rattus norvegicus; assay: Percent inhibition of adipocyte lipolysis in rat adipocyte assay was determined at 100 uM; type: functional; in short: as §2
Rattus norvegicus [10] = species on record: Rattus norvegicus; assay: Percent inhibition of adipocyte lipolysis in rat adipocyte assay was determined at 30 uM concentration.; type: functional; in short: as §2
Rattus norvegicus [11] = species on record: Rattus norvegicus; assay: Percent inhibition of adipocyte lipolysis in rat adiposite assay was determined at 3 uM concentration.; type: functional; in short: as §5
Rattus norvegicus [12] = species on record: Rattus norvegicus; assay: Percent inhibition of adipocyte lipolysis in rat adipocyte assay was determined at 3 uM concentration.; type: functional; in short: as §5
Rattus norvegicus [13] = species on record: Rattus norvegicus; assay: Percent inhibition of adipocyte lipolysis in rat adipocyte assay was determined at 100 uM concentration.; type: functional; in short: as §5
Rattus norvegicus [14] = species on record: Rattus norvegicus; assay: Inhibitory concentration (IC50) of adipocyte lipolysis in rat adipocyte assay was determined
Rattus norvegicus [15] = species on record: Rattus norvegicus; assay: Concentration required for inhibition of adipocyte lipolysis in rat adipocyte assay was determined at 200 uM concentration.; type: functional; in short: as §4

## O=C(O)c1cccnc1 [NIACIN]
[1]
  IC50: 13 µM

## CC(NC(=O)Oc1cccc2cccnc12)c1ccccc1 (centres undefined)
Rattus norvegicus [2]
  IC50: 35 µM
Canis lupus familiaris [3]
  inhibition: 74%

## COc1ccc(NC(=O)Oc2cccc3ccc(C)nc23)cc1
Rattus norvegicus [2]
  IC50: 0.2 µM
Canis lupus familiaris [4]
  inhibition: 68%

## COc1cccc(NC(=O)Oc2ccc3cccnc3c2)c1
Rattus norvegicus [5]
  inhibition at 200 µM: 25%
Canis lupus familiaris [3]
  inhibition: 52%

## COc1ccc(NC(=O)Oc2cccc3ocnc23)cc1
Rattus norvegicus [2]
  IC50: 2.4 µM
[6]
  IC50: 7 µM

## O=C(Nc1cccc(Cl)c1)Oc1cccc2cccnc12
Canis lupus familiaris [4]
  inhibition: 41%
Rattus norvegicus [7]
  inhibition at 3 µM: 5%

## COc1ccc(CNC(=O)Oc2cccc3cccnc23)cc1
Rattus norvegicus [2]
  IC50: 5.8 µM
Canis lupus familiaris [4]
  inhibition: 72%

## O=C(Nc1cccc(C(F)(F)F)c1)Oc1cccc2cccnc12
Rattus norvegicus [8]
  inhibition at 3 µM: 7%
Canis lupus familiaris [4]
  inhibition: 56%

## COc1ccc(NC(=O)COc2cccc3cccnc23)cc1
Rattus norvegicus [9]
  inhibition at 100 µM: 26%
Canis lupus familiaris [3]
  inhibition: 7%

## COc1ccccc1OC(=O)Nc1cccc2cccnc12
Rattus norvegicus [2]
  IC50: 30 µM
[1]
  IC50: 20 µM

## C[C@@H](NC(=O)Oc1cccc2cccnc12)c1ccccc1
Rattus norvegicus [2]
  IC50: 35 µM
Canis lupus familiaris [4]
  inhibition: 76%

## COc1ccc(NC(=O)Oc2cccc3cccnc23)c(OC)c1
Rattus norvegicus [8]
  IC50: 0.2 µM
Canis lupus familiaris [4]
  inhibition: 65%

## COc1ccc(NC(=O)Oc2ccc3ncccc3c2)cc1
Rattus norvegicus [10]
  inhibition at 30 µM: 8%
Canis lupus familiaris [3]
  inhibition: 64%

## COc1ccc(OC(=O)Nc2cccc3cccnc23)cc1
Rattus norvegicus [10]
  inhibition at 30 µM: 3%
Canis lupus familiaris [3]
  inhibition: 75%

## COc1ccc(NC(=O)Oc2ccc(S(=O)(=O)O)c3cccnc23)cc1
Canis lupus familiaris [4]
  inhibition: 83%
Rattus norvegicus [5]
  inhibition at 200 µM: 14%

## Cc1cccc(NC(=O)Oc2cccc3cccnc23)c1
Rattus norvegicus [11]
  Inhibition: 84%
Canis lupus familiaris [4]
  inhibition: 64%

## COc1ccc(NC(=O)Oc2cccc3ncccc23)cc1
Rattus norvegicus [10]
  inhibition at 30 µM: 1%
Canis lupus familiaris [3]
  inhibition: 63%

## Cc1ccc2cccc(OC(=O)Nc3ccccc3)c2n1
Rattus norvegicus [12]
  inhibition at 3 µM: 29%
Canis lupus familiaris [4]
  inhibition: 68%

## O=C(Nc1ccc(Br)cc1)Oc1cccc2cccnc12
Rattus norvegicus [12]
  inhibition at 3 µM: 5%
[6]
  IC50: 80 µM

## Cc1ccc(NC(=O)Oc2cccc3cccnc23)cc1
Rattus norvegicus [11]
  Inhibition: 76%
Canis lupus familiaris [4]
  inhibition: 63%

## COc1ccc(NC(=O)Oc2ccc3cccnc3c2)cc1
Rattus norvegicus [10]
  inhibition at 30 µM: 0%
Canis lupus familiaris [4]
  inhibition: 60%

## COc1ccccc1NC(=O)Oc1cccc2ncccc12
Rattus norvegicus [5]
  inhibition at 200 µM: 31%
[6]
  IC50: 48 µM

## O=C(NCCCCCCNC(=O)ON=C1CCCCC1)ON=C1CCCCC1
Rattus norvegicus [2]
  IC50: 1 µM
[6]
  IC50: 4 µM

## COc1ccc(CCNC(=O)Oc2ccc3cccnc3c2)cc1
Canis lupus familiaris [4]
  inhibition: 97%
Rattus norvegicus [13]
  inhibition at 100 µM: 84%

## COc1ccc(NC(=O)Oc2cccc3cccnc23)cc1
Rattus norvegicus [14]
  IC50: 0.1 µM
[6]
  IC50: 17 µM

## COc1ccccc1NC(=O)Oc1ccc2cccnc2c1
Rattus norvegicus [2]
  IC50: 80 µM
[1]
  IC50: 48 µM

## COc1ccc(C(=O)Oc2cccc3cccnc23)cc1
Canis lupus familiaris [4]
  inhibition: 13%
Rattus norvegicus [5]
  inhibition at 200 µM: 49%

## COc1ccccc1NC(=O)Oc1cccc2cccnc12
Rattus norvegicus [2]
  IC50: 7 µM
[1]
  IC50: 40 µM

## O=C(Nc1ccccc1)Oc1c(Cl)cc(Cl)c2cccnc12
Rattus norvegicus [5]
  inhibition at 200 µM: 28%
[6]
  IC50: 56 µM

## CCOC(=O)c1ccc(NC(=O)Oc2cccc3cccnc23)cc1
Rattus norvegicus [5]
  inhibition at 200 µM: 44%
[1]
  IC50: 200 µM

## O=C(Nc1ccccc1)Oc1cccc2cccnc12
Rattus norvegicus [12]
  inhibition at 3 µM: 28%
Canis lupus familiaris [4]
  inhibition: 69%

## O=C(Nc1ccccc1Cl)Oc1ccc2cccnc2c1
Canis lupus familiaris [4]
  inhibition: 6%

## COc1ccccc1NC(=O)Nc1cccc2cccnc12
Rattus norvegicus [5]
  inhibition at 200 µM: 4%
[1]
  IC50: 73 µM

## O=C(Nc1ccccc1Cl)Oc1cccc2cccnc12
Canis lupus familiaris [4]
  inhibition: 1%

## Cc1cnc(C(=O)O)c[n+]1[O-] [ACIPIMOX]
[6]
  IC50: 39 µM

## COc1cccc(NC(=O)Oc2cccc3cccnc23)c1
Rattus norvegicus [2]
  IC50: 7 µM
[6]
  IC50: 18 µM

## COc1ccccc1NC(=O)Oc1ccc2ncccc2c1
Rattus norvegicus [2]
  IC50: 30 µM
[1]
  IC50: 42 µM

## COc1ccc(OC)c(NC(=O)Oc2cccc3cccnc23)c1
Rattus norvegicus [2]
  IC50: 10 µM
[6]
  IC50: 48 µM

## Cc1ccccc1NC(=O)Oc1ccc2cccnc2c1
Rattus norvegicus [15]
  inhibition at 200 µM: 20%
Canis lupus familiaris [4]
  inhibition: 45%

## COc1ccc(CC(=O)Oc2cccc3cccnc23)cc1
Canis lupus familiaris [4]
  inhibition: 0%
Rattus norvegicus [13]
  inhibition at 100 µM: 74%

## COc1ccc(CCNC(=O)Oc2cccc3cccnc23)cc1
Canis lupus familiaris [4]
  inhibition: 70%
Rattus norvegicus [13]
  inhibition at 100 µM: 98%

## Cc1ccccc1NC(=O)Oc1cccc2cccnc12
Rattus norvegicus [8]
  inhibition at 3 µM: 40%
Canis lupus familiaris [4]
  inhibition: 7%

## O=C(Nc1ccccc1C(F)(F)F)Oc1ccc2cccnc2c1
Canis lupus familiaris [4]
  inhibition: 12%

## O=C(Nc1ccc(Cl)cc1)Oc1cccc2cccnc12
Rattus norvegicus [12]
  inhibition at 3 µM: 52%
Canis lupus familiaris [4]
  inhibition: 58%

## O=C(Nc1ccccc1)Oc1ccc(Cl)c2cccnc12
Rattus norvegicus [12]
  inhibition at 3 µM: 4%
Canis lupus familiaris [4]
  inhibition: 69%

## Cc1ccc2cccc(OC(=O)Nc3ccc(Br)cc3)c2n1
Rattus norvegicus [12]
  inhibition at 3 µM: 5%
Canis lupus familiaris [4]
  inhibition: 68%

## CCOC(=O)c1ccc(NC(=O)Oc2ccc3cccnc3c2)cc1
Rattus norvegicus [5]
  inhibition at 200 µM: 18%
Canis lupus familiaris [3]
  inhibition: 46%
